T cell HTS = modulators of CD8 T cell-vesicle binding, primary screen, mouse 2C CD8+ T cells, flow cytometry. AID 2052, 2009. 330,000 compounds, 0.068% hits. response (vesicle binding), % at 7 µM. 2C CD8+ T cell-vesicle binding; hits give low values;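 active means response, share of CD8 T cells binding vesicles, and their 90th percentile fluorescence all below set limits, cut at about 80% in these data, passing the limit was not always enough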;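 further: values below 100% mean blocked vesicle binding to the CD8+ T cells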
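Incubation: binding step 1.5 h, 37 °C, antibody labelling 20 min, ice; system: murine 2C transgenic CD8+ T lymphocytes; technique: cytometric PE anti-B7-1 and Alexa647 anti-CD8 signals after 1% paraformaldehyde fixation; also added: QL9-charged Drosophila Ld/ICAM-1/B7-1 vesicles; control set: naked versus QL9-loaded vesicles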
MIN6 prolif = inducers of MIN6 beta-cell proliferation, primary screen, ATP luminescence, uHTS | MIN6 cells proliferation, ATPlite luminescence, 48 h; cells starved in 0.2% serum; 100% = growth in 10% serum | AID 2380, 2010 | 330,000 compounds, 0.29% hits | proliferation, % at 10 µM;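 active means compounds whose signal lies at least 3.5 SD above the mean of all wells on their plate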;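 further: 0% = DMSO-treated cells in low-serum medium and 100% = 10% serum control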
Xi reactivation = activators of inactive X chromosome reactivation, primary screen, imaging, XiGFP fibroblasts, GFP high-content imaging, set 2; XiGFP mouse fibroblasts, % GFP-positive cells imaging, 3 d; cells co-treated with 5-aza-dC sensitizer; scaled so ellipticine positive control = 100%; activation, % at 7.58 µM; 360,000 compounds, 0.055% hits;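 active means mean normalized replicate activation at least 10% and every replicate at or above 10%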;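 further: 0% = median of on-plate neutral control wells and 100% = ellipticine 6 µM median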
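Assay system – SV40-immortalized XiGFP fibroblast cells, line 68-5-11 · Buffer or medium – DMEM supplemented with 5-aza-dC as sensitizing agent · Dosing – one concentration, pinned · Benchmarks – positive control ellipticine, 6 µM final · Times – 3 days compound exposure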
NTR1 ag = agonists of human NTR1, primary screen, imaging, U2OS cells, beta-arrestin-GFP, high content | 330,000 compounds, 0.17% hits | AID 493036, 2011 | NTR1-U2OS beta-arrestin-GFP spot imaging, agonist mode | Neurotensin receptor type 1 (Homo sapiens), P30989 | activation, % at 20 µM;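 active means activation at or above 40% of the spot to cytoplasm intensity ratio, with at least 20 cells analyzed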;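 further: 0% = DMSO without peptide and 100% = 100 nM NTR1 peptide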
Arrestin-AP2 inh = inhibitors of beta-arrestin/AP2 binding, primary screen, biochemical, GPCR trafficking, flow cytometry | beta-arrestin 1 C-terminal peptide binding to AP2 beta2-adaptin appendage (human) | FITC-arrestin peptide / GST-AP2 beads; AP2 beta2 appendage carries R879A mutation | inhibition, % at 10 µM | 340,000 compounds, 0.31% hits;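 active means inhibition above a set limit, near 3 SD of compounds lacking own fluorescence, cut at about 54% in these data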;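 further: plate controls were DMSO wells for no effect and 5 µM unlabelled arrestin peptide for full effect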
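test system = AP2 appendage R879A on GSH beads | buffer or medium = PBS plus Tween 20 (0.05%) and BSA (0.1%) | incubation = 12 min plus 1 h, RT | detection = bead flow cytometry, FITC channel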
V-ATPase pHluor = regulators of yeast V-ATPase proton pumping, primary screen, pHLuorin cytosolic pH fluorescence; response, % at 10 µM; S. cerevisiae; 350,000 compounds, 0.37% hits; AID 504577, 2011; in the data active means response mostly above about 7.3%, no sharp cut-off; inactive means mostly below about 5.4%; further: actives read high
Arr-AP2 CP1 = inhibitors of arrestin peptide binding to AP2, confirmation, biochemical, cherry pick 1, flow cytometry beads | shares compounds with Arrestin-AP2 inh | GST-AP2 beads, FITC arrestin peptide binding; GST-fused beta2-adaptin appendage, R879A mutant | inhibition, % at 10 µM | 1,300 compounds, 2% hits;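 active means inhibition above a set limit, roughly 3 SD of non-fluorescent compound noise, cut at about 38% in these data; inactive means inhibition at or below that limit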;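 further: loss of bead fluorescence from 50 nM FITC arrestin peptide bound to appendage; 0% = negative control wells and 100% = excess unlabelled arrestin peptide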
Target sequence (P63010 whole entry, looked up, the tested form may be a part, one chain of several): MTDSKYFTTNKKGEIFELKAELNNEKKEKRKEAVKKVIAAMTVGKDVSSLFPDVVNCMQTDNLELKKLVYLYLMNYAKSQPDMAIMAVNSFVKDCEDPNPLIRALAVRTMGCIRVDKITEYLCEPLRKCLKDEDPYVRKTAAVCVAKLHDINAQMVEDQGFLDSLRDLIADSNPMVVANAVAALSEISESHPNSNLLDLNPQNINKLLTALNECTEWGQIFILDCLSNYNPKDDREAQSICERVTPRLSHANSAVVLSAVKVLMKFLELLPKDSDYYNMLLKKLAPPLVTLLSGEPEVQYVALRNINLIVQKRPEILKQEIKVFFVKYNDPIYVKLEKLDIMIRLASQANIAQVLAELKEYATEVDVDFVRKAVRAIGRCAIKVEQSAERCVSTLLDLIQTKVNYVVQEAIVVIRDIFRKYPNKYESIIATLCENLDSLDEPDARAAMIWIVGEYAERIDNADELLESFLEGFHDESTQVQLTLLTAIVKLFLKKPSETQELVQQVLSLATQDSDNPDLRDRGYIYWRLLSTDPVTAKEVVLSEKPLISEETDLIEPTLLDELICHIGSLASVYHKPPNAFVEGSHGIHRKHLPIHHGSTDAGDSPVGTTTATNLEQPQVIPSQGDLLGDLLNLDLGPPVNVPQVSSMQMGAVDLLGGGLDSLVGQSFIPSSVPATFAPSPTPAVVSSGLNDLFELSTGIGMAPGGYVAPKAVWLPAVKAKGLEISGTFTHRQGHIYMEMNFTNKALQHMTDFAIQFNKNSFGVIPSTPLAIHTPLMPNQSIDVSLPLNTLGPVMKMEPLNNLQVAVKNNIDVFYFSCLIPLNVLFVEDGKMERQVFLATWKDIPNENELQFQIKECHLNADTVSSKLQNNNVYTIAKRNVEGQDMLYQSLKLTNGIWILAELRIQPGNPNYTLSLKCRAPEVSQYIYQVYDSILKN
GST GSH counter = GST-fluorescein capture on glutathione beads, confirmation, artefact control for arrestin-AP2 inhibitor project, biochemical, cherry pick 1, flow cytometry; AID 588338, 2011; 1,300 compounds, 2% hits; inhibition, % at 10 µM; shares compounds with Arrestin-AP2 inh; GST-fluorescein binding to GSH beads, fluorescence, counter-screen;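 active means inhibition above 50%, about 3 SD of the inhibition seen with non-fluorescent compounds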;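 further: fluorescein maleimide labelled GST captured on 4 micron glutathione beads; higher means more loss of bead fluorescence from quenching or blocked binding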
The depositor's hits bear a star; i = inactive; . = no result given. This is a sample that favours compounds with a hit; in the whole collection about 0.89% have one here.

SMILES	T cell HTS	MIN6 prolif	Xi reactivation	NTR1 ag	Arrestin-AP2 inh	V-ATPase pHluor	Arr-AP2 CP1	GST GSH counter
Cc1ccc(S(=O)(=O)N(CC(O)CN2C(=O)NC(C)(C)C2=O)c2cccc(C)c2)cc1 (centres undefined)	308	1	0	0	20	-3	.	.
COc1cc2c(cc1NC(=O)COC(=O)c1ccc(C(C)(C)C)cc1)oc1ccccc12	202	-2	0	1	-1	-1	0	0
N[C@H]1CC[C@H](CCn2cc(-c3ccccn3)nn2)O[C@@H]1CO	.	.	0	.	.	.	.	.
CCOc1cccc(-c2nnc3n2N=C(c2cc(OC)ccc2OC)CS3)c1	497	-1	.	3	-3	-2	.	.
O=C1/C(=C/c2ccncc2)Oc2cc(OS(=O)(=O)c3ccccc3)ccc21	676	-4	0	5	5	-1	.	.
CN(C)c1ccc2c(c1)[C@H]1C[C@H](CC(=O)NCc3cccc(F)c3)O[C@@H](CO)[C@H]1O2	.	.	0	.	.	.	.	.
CCC(=O)N/N=C/c1ccc(-c2ccc([N+](=O)[O-])cc2)o1	606	-1	0	3	32	2	.	.
CO[C@H]1CN(C)C(=O)c2ccc(NC(C)=O)cc2OC[C@H](C)N(C(=O)c2ccccc2F)C[C@H]1C	.	.	0	.	.	.	.	.
O=C(Cc1c(Cl)cccc1Cl)OCC(=O)N1CCc2ccccc2C1	i	0	-1	0	2	1	.	.
Cc1cc(NC(=O)c2c(F)cccc2Cl)n(-c2nc3ccccc3[nH]2)n1	120	-6	.	12	99*	.	6	-6
CCn1c(C)cc2c(c1=O)C(c1ccncc1)C(C#N)=C(N)O2 (centres undefined)	189	7	.	-2	19	5	.	.
CCn1c(C(=O)NCCCc2ccccc2)cc2sccc21	330	0	0	-1	58*	3	4	0
Cc1cc(NC(=O)c2cnn3c(C(F)(F)F)cc(-c4ccccc4)nc23)no1	352	2	.	5	0	1	3	-17
COc1ccc(S(=O)(=O)N2CC[C@@H]3[C@@H](CO)Nc4ccc(C5=CCCCC5)cc4[C@@H]32)cc1	.	.	0	.	.	.	.	.
CCC(=O)Nc1ccc2c(c1)OC[C@@H](C)N(CC1CC1)C[C@@H](C)[C@@H](OC)CN(C)C2=O	.	.	0	.	.	.	.	.
COc1ccc(F)cc1CN1CCN(C(=O)CCC(=O)Nc2nnc(CC(C)C)s2)CC1	285	-4	0	0	54*	-2	8	-5
COc1cc(C(=O)NCC(=O)OCC(=O)Nc2nnc(-c3ccccc3)o2)cc(OC)c1OC	365	0	0	-1	0	5	.	.
CCOC(=O)c1c(CSc2ccccc2)oc2ccc(O)cc12	426	-6	0	12	-9	4	.	.
C[C@H](NC(=O)c1[nH]cnc1C(=O)Nc1ccccc1)c1ccccc1	518	-7	0	38	7	4	.	.
Cc1nn(-c2ccccc2)c(N2CCCC2)c1/C=C1\N=C(c2ccc(F)cc2)OC1=O	298	-6	0	4	2	-1	.	.
Cc1cc(C)c(C(=O)N2CCCC(CNS(=O)(=O)c3cccs3)C2)o1 (centres undefined)	206	2	0	-1	-9	1	.	.
NC(=O)c1cc(S(=O)(=O)NCCc2ccccc2)cs1	228	1	0	0	-1	2	.	.
Cn1c(N)c(C(=O)COC(=O)c2cccs2)c(=O)n(C)c1=O	211	0	.	2	17	0	1	2
CCc1ccc2[nH]c(=O)c(CN(CCN(CC)CC)C(=O)NC3CCCCC3)cc2c1	160	-3	.	-1	76*	-6	8	-7
CCN1CCCC1CN(Cc1cc2c(C)cc(C)cc2[nH]c1=O)C(=O)NC1CCCCC1 (centres undefined)	458	-3	.	2	14	3	-6	-4
SMILES	T cell HTS	MIN6 prolif	Xi reactivation	NTR1 ag	Arrestin-AP2 inh	V-ATPase pHluor	Arr-AP2 CP1	GST GSH counter
O=C(/C=C/c1ccc(F)cc1)Nc1cc(S(=O)(=O)N2CCOCC2)ccc1N1CCCC1	218	0	0	1	-1	-1	.	.
Cc1ccccc1NC(=O)Nc1cnccn1	357	2	0	-1	15	0	6	-6
C[C@@H]1CN([C@@H](C)CO)S(=O)(=O)c2ccc(C#Cc3ccccn3)cc2O[C@@H]1CN(C)C(=O)C1CC1	.	.	0	.	.	.	.	.
CCn1c(C)nc2cc(C(=O)NNC(=O)Nc3ccc(Cl)cc3)ccc21	572	-2	0	-1	57*	3	-13	0
COc1ccc(NC(=O)CC2C(=O)N(c3ccc(OC)cc3)C(=O)N2CCc2cccs2)cc1 (centres undefined)	204	0	0	0	5	3	.	.
Cc1c(C(=O)NC(C)C)oc2c1-c1[nH]ncc1CC2	229	-1	.	0	104*	.	12	7
O=C(C[C@@H]1C[C@H]2c3cc(NC(=O)Nc4ccc(C(F)(F)F)cc4)ccc3O[C@H]2[C@H](CO)O1)NCc1cc(F)ccc1F	.	.	0	.	.	.	.	.
CN(C)C(=O)c1cc(C(=O)c2ccc(F)cc2F)c[nH]1	619	-2	0	-1	11	-3	.	.
CCOC(=O)C1=C(COC(=O)CCOc2ccccc2C)NC(=O)NC1C (centres undefined)	368	3	0	-2	1	-5	-10	-8
N#Cc1ccc(-c2nnnn2-c2ccc3c(c2)OCO3)cc1	352	3	.	-3	1	4	.	.
Cc1nc2c(-c3ccc(F)cc3)c(C)nn2c(C)c1CCC(=O)N1CCN(c2ccc(F)cc2)CC1	i	-5	0	1	-10	-8	.	.
COc1ccc(N(C(=O)c2snc(C(N)=O)c2N)C(C(=O)NCc2ccccc2)c2ccc(O)cc2)cc1OC (centres undefined)	.	-2	0	1	4	-2	.	.

Screening results from PubChem BioAssay.
